Our source for the EC50 values is BindingDB's records for doi:10.1016/j.bmcl.2009.08.036 (Glaxosmithkline, 2009).

This assay addresses T1, Oxysterols receptor LXR-beta (Homo sapiens, UniProt P55055).
T1 sequence (P55055 whole entry): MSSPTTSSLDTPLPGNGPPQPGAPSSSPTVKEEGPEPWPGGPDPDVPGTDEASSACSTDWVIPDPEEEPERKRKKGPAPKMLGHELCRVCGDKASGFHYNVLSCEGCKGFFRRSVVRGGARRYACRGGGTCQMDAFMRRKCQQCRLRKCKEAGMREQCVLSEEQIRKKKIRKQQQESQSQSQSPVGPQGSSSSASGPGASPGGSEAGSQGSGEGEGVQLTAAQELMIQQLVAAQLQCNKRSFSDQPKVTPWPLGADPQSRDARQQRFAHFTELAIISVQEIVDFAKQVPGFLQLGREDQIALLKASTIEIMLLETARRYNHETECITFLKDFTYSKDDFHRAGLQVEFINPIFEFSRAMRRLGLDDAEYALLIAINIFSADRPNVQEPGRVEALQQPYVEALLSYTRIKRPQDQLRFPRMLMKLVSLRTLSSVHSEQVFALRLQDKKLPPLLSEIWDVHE
The experiment in a line: Agonist activity at human LXRbeta assessed as association of SRC1 to LXRbeta ligand binding domain by FRET based cell-free ligand sensing assay. In a few lines: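 Cell-free FRET ligand-sensing assay measuring ligand-dependent recruitment of a 24-amino-acid steroid receptor coactivator 1 (SRC1) fragment to the LXR ligand-binding domain. Percent efficacy is expressed against the maximal agonist response of the reference agonist. Values are means of at least two experiments, standard deviation ≤10%.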

In the case of `O=C(O)C1CCCc2c(OCCCN(Cc3cccc(C(F)(F)F)c3Cl)CC(c3ccccc3)c3ccccc3)cccc21` (racemic) [(+/-)-5-(3-((2-chloro-3-(trifluoromethyl)benzyl)(2,2-diphenylethyl)amino)propoxy)-1,2,3,4-tetrahydronaphthalene-1-carboxylic acid], the concentration giving a half-maximal response (EC50) is 26 nM.
